The values that follow come from ChEMBL document CHEMBL1150877, “Total synthesis and biological activities of (+)- and (-)-boscialin and their 1'-epimers” (J Nat Prod, 1998).

SMILES strings stand for the structures. Values after ≈ are worked out from the molar mass of the structure shown. Active and inactive are the calls of the source. The rule behind the calls is not given here.

The nature of series [1]: Selectivity index, ratio of IC50 for human HT29 cells to IC50 for Trypanosoma brucei rhodesiense STIB 900. Format: toxicity, cell-based, HT-29. Conditions: HT29 cells versus Trypanosoma brucei rhodesiense STIB 900, read-out: Ratio IC50. Put shortly:
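The index was calculated as the HT-29 IC50 divided by the T. b. rhodesiense IC50. Both IC50s came from 72 h exposures read by Alamar Blue fluorescence, with linear interpolation.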

Series [2] deals with Staphylococcus epidermidis. Description: Antimicrobial activity against Staphylococcus epidermis ATCC 12228 after 24 hrs by agar diffusion assay. It is filed as functional. In outline: (§1)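 Overnight cultures were diluted in 0.9% NaCl and mixed into molten casein soymeal peptone agar at a final 5 × 10⁴–10⁵ CFU/mL, which was layered onto agar plates. Test substances (100 µL of 1 mg/mL in H2O) were placed in 1 cm wells. Plates were incubated at 37 °C for 24 h, and inhibition zone diameters were measured.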
On the technique in general: Agar diffusion results depend on both activity and mobility in agar.

The next series has as its system Candida albicans. Description: Antimicrobial activity against Candida albicans ATCC 10231 after 24 hrs by agar diffusion assay. Format: functional. In outline:
as §1

The subject of another series is Staphylococcus aureus. The series is described as follows: Antimicrobial activity against Staphylococcus aureus ATCC 9144 after 24 hrs by agar diffusion assay. It is filed as functional. Put shortly:
as §1

Series [3] has as its system Corynebacterium minutissimum. Description: Antimicrobial activity against Corynebacterium minutissium ATCC 23348 after 24 hrs by agar diffusion assay. It is filed as functional. In outline:
as §1

For a further series, the system named is HT-29. The series is described as follows: (§2) Cytotoxicity against human HT-29 cells. Format: cell-based. Conditions: Homo sapiens, HT-29. Put shortly:
(§3)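 HT-29 cells were seeded at 5000 cells/100 µL in MEM with 10% heat-inactivated FCS at 37 °C and 5% CO2. They were exposed for 72 h to threefold dilutions starting at […], with 1% DMSO final. MIC was read microscopically, and IC50 came from Alamar Blue fluorescence after 2 h by linear interpolation.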

Series [4] in a line: as §2. It is filed as cell-based. As to conditions: human, HT-29 cells; read-out: MIC. In outline: as §3
Another series deals with Leishmania donovani. Description: Antileishmanial activity against Leishmania donovani MHOM/ET/67/L82 infected in mouse peritoneal macrophages after 5 days.
Another series concerns Escherichia coli. Description: Antimicrobial activity against Escherichia coli NCTC 8196 after 24 hrs by agar diffusion assay. It is filed as functional. In outline:
as §1

Another series has as its system Trypanosoma cruzi. Description: Antitrypanosomal activity against Trypanosoma cruzi MHOM/Br/OO/Y trypomastigotes up to 100 ug/ml after 5 days.
For series [5], the system named is Trypanosoma brucei rhodesiense. Description: Antitrypanosomal activity against blood stream form of Trypanosoma brucei rhodesiense STIB 900 at 100 ug/ml. It is filed as functional, organism-based.
A further series deals with Corynebacterium xerosis. Description: Antimicrobial activity against Corynebacterium xerosis ATCC 373 after 24 hrs by agar diffusion assay. Format: functional. In outline:
as §1

Series [6] deals with Trypanosoma brucei rhodesiense. The series is described as follows: Antitrypanosomal activity against blood stream form of Trypanosoma brucei rhodesiense STIB 900. Format: functional, organism-based. In outline: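 Bloodstream-form trypanosomes at 200 cells/100 µL were exposed for 72 h to threefold dilutions starting at 100 µg/mL, with 1% DMSO final. MIC was read microscopically as the lowest concentration with no normally shaped or motile cells. For IC50, Alamar Blue was added for a further 2 h, fluorescence was measured, and values were obtained by linear interpolation.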

In the case of `CC(=O)/C=C/[C@]1(O)[C@@H](C)C[C@@H](O)CC1(C)C`, the selectivity ratio in series [1] amounted to 0.3. Besides, the “inhibition zone (IZ)” value in [2] is reported as 8 mm; with Candida albicans, 4.5 mm; with Staphylococcus aureus, 10.5 mm; in series [3] it was 18 mm; with Escherichia coli it was 2 mm; in the series on Corynebacterium xerosis it was 13 mm. Further, the IC50 (usually the concentration that gives 50% inhibition) in the series on HT-29 worked out at 8.1 µg/mL (≈ 35.8 µM); in [6] it was 31 µg/mL (≈ 137 µM). Further, the MCC in series [4] amounted to 56 µg/mL. The outcome (in the series on Leishmania donovani; in the series with Trypanosoma cruzi; in [5]) was inactive. Also, it took 100 µg/mL (≈ 442 µM) to inhibit growth in series [6] (MIC).
Take `CC(=O)/C=C/[C@@]1(O)[C@@H](C)C[C@@H](O)CC1(C)C`: in series [1], the selectivity ratio was 1. In addition, the “inhibition zone (IZ)” value in series [2] is 0 mm; in the series on Candida albicans, 5 mm; with Staphylococcus aureus, 3 mm; in series [3] it was 5 mm; with Escherichia coli, 1 mm; in the series with Corynebacterium xerosis, 3 mm. Further, the figures for the IC50 (in the series on HT-29; in the series with Leishmania donovani (5 d); in [6]) were 17 µg/mL (≈ 75.1 µM), 77 µg/mL (≈ 340 µM) and 18 µg/mL (≈ 79.5 µM), respectively. The MCC in series [4] is above 100 µg/mL. For the same compound, the result (with Trypanosoma cruzi; in [5]) was inactive. Further, the MIC (usually the lowest concentration that inhibits growth of the organism) in series [6] is 100 µg/mL (≈ 442 µM).
Consider `CC(=O)/C=C/[C@@]1(O)[C@H](C)C[C@H](O)CC1(C)C` [BOSCIALIN], for which, in series [1], the selectivity ratio turned out to be 23. Also, the “inhibition zone (IZ)” value in series [2] was determined as 0 mm; in the series on Candida albicans, 4 mm; in the series on Staphylococcus aureus, 2.5 mm; in series [3], 9.5 mm; in the series with Escherichia coli it was 1 mm; in the series with Corynebacterium xerosis it was 2 mm. The figures for the IC50 (in the series with HT-29; in series [5]; in series [6]) were 43 µg/mL (≈ 190 µM), 1.9 µg/mL (≈ 8.4 µM) and 1.9 µg/mL (≈ 8.4 µM), respectively. Besides, the MCC in series [4] was above 100 µg/mL. In addition, the outcome in the series on Leishmania donovani and with Trypanosoma cruzi was inactive. For the same compound, the MIC in [5] and in series [6] was 11 µg/mL (≈ 48.6 µM) throughout.
Regarding `CC(=O)/C=C/[C@]1(O)[C@H](C)C[C@H](O)CC1(C)C` [EPIBOSCIALIN], the selectivity ratio in series [1] turned out to be 9.4. In addition, the “inhibition zone (IZ)” value in series [2] is listed as 8 mm; with Candida albicans, 15.5 mm; in the series with Staphylococcus aureus, 10 mm; in [3], 20 mm; with Escherichia coli, 1.5 mm; with Corynebacterium xerosis, 12 mm. Moreover, the IC50 with HT-29 stood at 8.5 µg/mL (≈ 37.6 µM); in [5], 0.9 µg/mL (≈ 3.98 µM); in series [6], 0.9 µg/mL (≈ 3.98 µM). Besides, in series [4], the MCC turned out to be 56 µg/mL. The outcome in the series with Leishmania donovani and in the series on Trypanosoma cruzi was inactive. Further, the MIC in series [5] and in [6] was 3.7 µg/mL (≈ 16.3 µM) in each case.
Take `Nc1nc(N)nc(Nc2ccc([As]3SCC(CO)S3)cc2)n1` (stereo not drawn) [MELARSOPROL]: the selectivity ratio in [1] turned out to be 9000. In the series with HT-29, this compound returned an IC50 of 3.6 µg/mL. Moreover, in series [4], the MCC worked out at 11 µg/mL. In addition, in series [6], the IC50 was found to be 0.0004 µg/mL and the MIC stood at 0.011 µg/mL.
